Experiment [1] has as its system HeLa. The experiment is described as follows: Antiproliferative activity against human HeLa cells assessed as cell survival ratio at 0.1 uM treated 1 hr before 2Gy ionizing radiation measured after 6 to 8 days by DMR clonogenic assay. The experiment is classed as functional. The method in brief: (§1)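 HeLa cells seeded in 6-well dishes, incubated overnight at 37 °C/5% CO2, pre-treated 1 h with vehicle or inhibitor (0.1 or 0.5 μM), then given 2 Gy X-ray IR and held overnight. Medium then replaced without compound and culture continued 6-8 days. Colonies Giemsa-stained and counted automatically. DMR = % survival (vehicle, 2 Gy) / % survival (compound, 2 Gy).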

Experiment [2] concerns HeLa. The experiment is described as follows: Antiproliferative activity against human HeLa cells assessed as cell survival ratio at 0.5 uM treated 1 hr before 2Gy ionizing radiation measured after 6 to 8 days by DMR clonogenic assay. Format: functional. The method in brief:
as §1

Experiment [3] deals with DNA-dependent protein kinase catalytic subunit (Homo sapiens, UniProt P78527). Briefly: Inhibition of human DNA-PK using GST-tagged p53N66 as substrate after 1 hr by ELISA-based chemiluminiscence assay.

Molecules are shown by their SMILES.

Chain of DNA-dependent protein kinase catalytic subunit (P78527 whole entry): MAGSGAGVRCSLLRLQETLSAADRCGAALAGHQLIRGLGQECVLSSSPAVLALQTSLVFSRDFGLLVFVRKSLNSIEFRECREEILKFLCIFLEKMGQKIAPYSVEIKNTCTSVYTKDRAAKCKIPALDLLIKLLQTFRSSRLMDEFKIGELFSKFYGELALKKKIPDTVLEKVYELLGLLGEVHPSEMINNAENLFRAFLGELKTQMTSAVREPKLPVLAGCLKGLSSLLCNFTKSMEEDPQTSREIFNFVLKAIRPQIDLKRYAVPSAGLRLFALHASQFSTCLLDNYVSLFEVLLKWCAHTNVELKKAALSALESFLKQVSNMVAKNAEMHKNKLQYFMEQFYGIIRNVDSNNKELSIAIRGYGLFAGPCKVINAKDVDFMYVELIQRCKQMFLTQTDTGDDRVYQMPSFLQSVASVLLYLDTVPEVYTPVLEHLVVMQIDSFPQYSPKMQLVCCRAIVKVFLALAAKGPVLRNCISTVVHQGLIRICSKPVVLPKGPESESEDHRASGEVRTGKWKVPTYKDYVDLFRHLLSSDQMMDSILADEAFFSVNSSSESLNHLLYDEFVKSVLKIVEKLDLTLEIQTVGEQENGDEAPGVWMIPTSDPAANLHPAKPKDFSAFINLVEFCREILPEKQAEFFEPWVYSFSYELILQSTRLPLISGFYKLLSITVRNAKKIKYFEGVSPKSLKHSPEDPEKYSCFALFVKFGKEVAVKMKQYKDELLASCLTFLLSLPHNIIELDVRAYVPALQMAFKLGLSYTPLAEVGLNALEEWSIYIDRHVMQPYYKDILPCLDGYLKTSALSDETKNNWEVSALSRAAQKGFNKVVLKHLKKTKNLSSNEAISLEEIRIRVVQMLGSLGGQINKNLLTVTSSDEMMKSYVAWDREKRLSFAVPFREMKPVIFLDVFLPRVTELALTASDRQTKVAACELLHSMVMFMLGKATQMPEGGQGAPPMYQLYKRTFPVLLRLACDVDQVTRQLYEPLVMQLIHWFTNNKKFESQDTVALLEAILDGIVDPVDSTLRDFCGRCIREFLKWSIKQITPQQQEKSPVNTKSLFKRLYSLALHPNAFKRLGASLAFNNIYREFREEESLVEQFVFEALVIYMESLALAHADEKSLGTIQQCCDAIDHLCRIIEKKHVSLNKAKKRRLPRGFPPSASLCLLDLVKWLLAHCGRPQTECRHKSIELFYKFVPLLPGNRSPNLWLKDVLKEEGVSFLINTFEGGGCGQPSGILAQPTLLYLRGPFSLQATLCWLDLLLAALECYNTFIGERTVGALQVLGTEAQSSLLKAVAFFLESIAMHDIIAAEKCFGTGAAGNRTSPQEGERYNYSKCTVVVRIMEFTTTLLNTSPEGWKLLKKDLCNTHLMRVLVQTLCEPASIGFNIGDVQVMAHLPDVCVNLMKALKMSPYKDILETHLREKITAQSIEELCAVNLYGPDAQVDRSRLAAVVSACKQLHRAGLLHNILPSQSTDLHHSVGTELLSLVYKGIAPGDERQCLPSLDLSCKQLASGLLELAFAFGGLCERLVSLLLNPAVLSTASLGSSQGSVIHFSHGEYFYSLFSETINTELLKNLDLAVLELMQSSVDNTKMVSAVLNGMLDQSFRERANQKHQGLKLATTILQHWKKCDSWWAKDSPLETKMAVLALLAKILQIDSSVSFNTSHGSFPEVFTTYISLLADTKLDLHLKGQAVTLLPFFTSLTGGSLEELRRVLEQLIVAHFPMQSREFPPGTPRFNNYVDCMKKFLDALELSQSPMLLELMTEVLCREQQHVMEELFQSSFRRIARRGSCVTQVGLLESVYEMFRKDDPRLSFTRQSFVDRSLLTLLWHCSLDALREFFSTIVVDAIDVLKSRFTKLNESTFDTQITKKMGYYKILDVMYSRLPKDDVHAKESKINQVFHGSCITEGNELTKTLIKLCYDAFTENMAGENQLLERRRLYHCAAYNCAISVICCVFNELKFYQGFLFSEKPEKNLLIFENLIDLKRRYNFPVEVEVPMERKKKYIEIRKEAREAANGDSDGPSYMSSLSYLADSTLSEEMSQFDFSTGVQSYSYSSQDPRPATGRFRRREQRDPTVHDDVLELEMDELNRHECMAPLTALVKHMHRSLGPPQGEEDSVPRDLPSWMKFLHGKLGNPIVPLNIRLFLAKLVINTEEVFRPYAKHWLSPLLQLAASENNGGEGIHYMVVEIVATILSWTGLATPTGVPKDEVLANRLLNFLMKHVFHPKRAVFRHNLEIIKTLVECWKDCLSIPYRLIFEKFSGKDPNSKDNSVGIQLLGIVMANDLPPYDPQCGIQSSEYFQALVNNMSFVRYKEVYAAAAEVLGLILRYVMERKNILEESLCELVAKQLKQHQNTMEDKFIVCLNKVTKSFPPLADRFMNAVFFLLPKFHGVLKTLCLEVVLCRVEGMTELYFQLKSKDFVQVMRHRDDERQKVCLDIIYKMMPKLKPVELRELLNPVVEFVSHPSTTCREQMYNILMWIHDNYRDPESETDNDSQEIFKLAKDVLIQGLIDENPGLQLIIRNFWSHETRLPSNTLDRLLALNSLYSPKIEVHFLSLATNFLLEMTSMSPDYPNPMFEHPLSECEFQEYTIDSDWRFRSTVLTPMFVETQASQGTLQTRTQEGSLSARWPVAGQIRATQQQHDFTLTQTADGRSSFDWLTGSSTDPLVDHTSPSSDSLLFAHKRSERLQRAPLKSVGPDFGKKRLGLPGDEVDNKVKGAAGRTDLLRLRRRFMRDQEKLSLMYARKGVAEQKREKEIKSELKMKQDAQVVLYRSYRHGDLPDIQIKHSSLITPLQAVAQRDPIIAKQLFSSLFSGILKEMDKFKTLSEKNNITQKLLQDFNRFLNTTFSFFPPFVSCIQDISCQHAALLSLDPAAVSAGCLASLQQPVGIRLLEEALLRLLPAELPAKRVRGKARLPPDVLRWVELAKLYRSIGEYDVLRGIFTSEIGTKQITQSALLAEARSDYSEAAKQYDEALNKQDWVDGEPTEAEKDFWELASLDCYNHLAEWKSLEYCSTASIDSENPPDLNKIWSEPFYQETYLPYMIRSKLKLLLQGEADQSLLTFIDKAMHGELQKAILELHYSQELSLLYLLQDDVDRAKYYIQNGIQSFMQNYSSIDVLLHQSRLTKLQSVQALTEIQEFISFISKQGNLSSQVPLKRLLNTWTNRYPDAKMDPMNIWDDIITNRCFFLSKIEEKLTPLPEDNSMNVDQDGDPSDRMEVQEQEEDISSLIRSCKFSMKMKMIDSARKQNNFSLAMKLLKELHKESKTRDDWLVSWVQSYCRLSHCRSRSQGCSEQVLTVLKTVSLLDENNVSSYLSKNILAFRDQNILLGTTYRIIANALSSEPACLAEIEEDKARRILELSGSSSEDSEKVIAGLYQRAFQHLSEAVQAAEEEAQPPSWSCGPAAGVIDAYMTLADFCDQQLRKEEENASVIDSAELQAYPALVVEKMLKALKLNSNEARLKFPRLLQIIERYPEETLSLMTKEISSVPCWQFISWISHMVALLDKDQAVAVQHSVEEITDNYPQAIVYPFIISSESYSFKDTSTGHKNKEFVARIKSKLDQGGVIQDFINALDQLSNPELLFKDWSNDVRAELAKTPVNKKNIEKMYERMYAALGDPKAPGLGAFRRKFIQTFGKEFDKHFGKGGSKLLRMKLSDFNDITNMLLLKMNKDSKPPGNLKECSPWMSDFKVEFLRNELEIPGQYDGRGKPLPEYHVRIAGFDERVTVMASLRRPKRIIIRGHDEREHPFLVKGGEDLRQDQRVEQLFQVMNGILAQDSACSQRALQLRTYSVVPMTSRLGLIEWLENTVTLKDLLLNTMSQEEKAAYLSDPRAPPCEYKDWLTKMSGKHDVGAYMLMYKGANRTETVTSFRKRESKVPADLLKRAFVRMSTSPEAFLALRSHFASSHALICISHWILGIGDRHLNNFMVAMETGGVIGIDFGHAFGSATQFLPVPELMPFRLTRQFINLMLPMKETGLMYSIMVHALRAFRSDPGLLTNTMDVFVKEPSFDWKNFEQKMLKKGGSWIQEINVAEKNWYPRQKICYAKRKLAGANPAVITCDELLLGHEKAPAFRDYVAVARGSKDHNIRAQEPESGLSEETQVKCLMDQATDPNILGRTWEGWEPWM

Usually IC50 stands for the midpoint of a concentration-inhibition curve. A lower IC50 goes with greater potency in that assay. As to `CC(C)N1CCN(CCC(=O)Nc2ccc(-c3cccc4c(=O)cc(N5CCOCC5)oc34)c3sc4ccccc4c23)CC1`, the Ratio with HeLa [1] is 1.2; with HeLa [2], 3.6. The same molecule gave a 50% inhibitory concentration (IC50) in experiment [3] of 37 nM.
For `O=C(CNCCN1CCOCC1)Nc1ccc(-c2cccc3c(=O)cc(N4CCOCC4)oc23)c2sc3ccccc3c12` the same measures were 1.4, 4.7 and 12 nM.
For `CN1CCN(CCC(=O)Nc2ccc(-c3cccc4c(=O)cc(N5CCOCC5)oc34)c3sc4ccccc4c23)CC1` the same measures were 1, 6.6 and 28 nM.
For `O=C(CN1CCCCCC1)Nc1ccc(-c2cccc3c(=O)cc(N4CCOCC4)oc23)c2sc3ccccc3c12` the same measures were 1.3, 3.9 and 51 nM.
For `O=C(CCN1CCCN(CCO)CC1)Nc1ccc(-c2cccc3c(=O)cc(N4CCOCC4)oc23)c2sc3ccccc3c12`, the Ratio was determined as 1.2 in the experiment with HeLa [1] and 1.1 in the experiment with HeLa [2]. In experiment [3], this molecule gave a half-maximal inhibitory concentration (IC50) of 42 nM.
For `O=C(CNCC1CCCO1)Nc1ccc(-c2cccc3c(=O)cc(N4CCOCC4)oc23)c2sc3ccccc3c12` (centres undefined), the Ratio in the experiment with HeLa [1] was 1.7; in the experiment on HeLa [2] it was 7.7. This molecule gave a half-maximal inhibitory concentration (IC50) in experiment [3] of 14 nM.
For `O=C(CCNCCO)Nc1ccc(-c2cccc3c(=O)cc(N4CCOCC4)oc23)c2sc3ccccc3c12` the same measures were 0.9, 0.9 and 10 nM.
As for `C[C@@H]1CN(CCC(=O)Nc2ccc(-c3cccc4c(=O)cc(N5CCOCC5)oc34)c3sc4ccccc4c23)C[C@H](C)O1`, the Ratio in the experiment on HeLa [1] is 2.4; in the experiment on HeLa [2] it was 9.3. The same molecule gave an IC50 in experiment [3] of 9 nM.
For `O=C(CCN1CCNCC1)Nc1ccc(-c2cccc3c(=O)cc(N4CCOCC4)oc23)c2sc3ccccc3c12` the same measures were 1, 1.5 and 37 nM.
For `O=C(CCN1CCN(CCO)CC1)Nc1ccc(-c2cccc3c(=O)cc(N4CCOCC4)oc23)c2sc3ccccc3c12` the same measures were 1, 1.2 and 29 nM.
For `O=C(CCN1CCCCC1)Nc1ccc(-c2cccc3c(=O)cc(N4CCOCC4)oc23)c2sc3ccccc3c12` the same measures were 1.9, 5 and 37 nM.
In the case of `O=C(CCN(CCO)CCO)Nc1ccc(-c2cccc3c(=O)cc(N4CCOCC4)oc23)c2sc3ccccc3c12`, the Ratio with HeLa [1] was 1; with HeLa [2], 0.8. Further, in experiment [3], the IC50 amounted to 26 nM.
With `CN1CCCN(CCOc2ccc(-c3cccc4c(=O)cc(N5CCOCC5)oc34)c3sc4ccccc4c23)CC1`, the figures for the Ratio with HeLa [1] and in the experiment with HeLa [2] were 1.5 and 3.6, respectively. Moreover, in experiment [3], the IC50 worked out at 10 nM.
For `O=C(CCN1CCCCCC1)Nc1ccc(-c2cccc3c(=O)cc(N4CCOCC4)oc23)c2sc3ccccc3c12` the same measures were 3.1, 8.4 and 11 nM.
For `O=C(CCNCc1ccncc1)Nc1ccc(-c2cccc3c(=O)cc(N4CCOCC4)oc23)c2sc3ccccc3c12` the same measures were 1.1, 2.6 and 12 nM.
For `O=c1cc(N2CCOCC2)oc2c(-c3ccc(OCCNCCN4CCOCC4)c4c3sc3ccccc34)cccc12` the same measures were 1.4, 10.1 and 7 nM.
For `O=c1cc(N2CCOCC2)oc2c(-c3ccc(OCCN4CCOCC4)c4c3sc3ccccc34)cccc12`, the results for the Ratio in the experiment with HeLa [1] and with HeLa [2] were 1.5 and 6.4, respectively. The IC50 in experiment [3] came to 8 nM.
For `CCN1CCCC1CNCCC(=O)Nc1ccc(-c2cccc3c(=O)cc(N4CCOCC4)oc23)c2sc3ccccc3c12` (centres undefined) the same measures were 1.2, 1.7 and 49 nM.
For `CN(C)CC(=O)Nc1ccc(-c2cccc3c(=O)cc(N4CCOCC4)oc23)c2sc3ccccc3c12` the same measures were 1, 7.4 and 18 nM.
Take `O=C(CCN1CCOCC1)Nc1ccc(-c2cccc3c(=O)cc(N4CCOCC4)oc23)c2sc3ccccc3c12`: the Ratio with HeLa [1] is recorded as 2; in the experiment with HeLa [2] it was 6.1. In experiment [3], this molecule yielded a concentration for half-maximal inhibition (IC50) of 41 nM.
As for `O=C(COc1ccc(-c2cccc3c(=O)cc(N4CCOCC4)oc23)c2sc3ccccc3c12)NCc1ccncc1`, the Ratio amounted to 1 with HeLa [1] and 1.1 in the experiment on HeLa [2]. Besides, the 50% inhibitory concentration (IC50) in experiment [3] amounted to 10 nM.
For `CN1CCN(C(=O)COc2ccc(-c3cccc4c(=O)cc(N5CCOCC5)oc34)c3sc4ccccc4c23)CC1` the same measures were 1.1, 1.8 and 29 nM.
For the molecule `O=c1cc(N2CCOCC2)oc2c(-c3ccc(OCCN4CCCCC4)c4c3sc3ccccc34)cccc12`, the Ratio was 1.4 in the experiment with HeLa [1] and 3.5 in the experiment with HeLa [2]. Half-maximal inhibition in experiment [3] (IC50) required 20 nM.
Regarding `O=c1cc(N2CCOCC2)oc2c(-c3ccc(OCCNc4cccnc4)c4c3sc3ccccc34)cccc12`, the Ratio in the experiment on HeLa [1] is given as 0.9; with HeLa [2], 1. Further, in experiment [3], the 50% inhibitory concentration (IC50) stood at 2 nM.
For `O=C(CN1CCN(c2ccc(F)cc2)CC1)Nc1ccc(-c2cccc3c(=O)cc(N4CCOCC4)oc23)c2sc3ccccc3c12` the same measures were 1, 4.9 and 15 nM.
Consider `CCN(CC(=O)Nc1ccc(-c2cccc3c(=O)cc(N4CCOCC4)oc23)c2sc3ccccc3c12)Cc1ccncc1`, for which the Ratio was found to be 1.5 in the experiment with HeLa [1] and 14.1 in the experiment on HeLa [2]. The molecule also showed an IC50 in experiment [3] of 8 nM.
For `O=C(CCN1CCN(c2ncccn2)CC1)Nc1ccc(-c2cccc3c(=O)cc(N4CCOCC4)oc23)c2sc3ccccc3c12` the same measures were 1.6, 7.1 and 18 nM.
Turning to `CC(C)NCC(=O)CN1CCN(CC(=O)Nc2ccc(-c3cccc4c(=O)cc(N5CCOCC5)oc34)c3sc4ccccc4c23)CC1`, the Ratio in the experiment with HeLa [1] stood at 2; with HeLa [2] it was 8.8. The molecule also returned a half-maximal inhibitory concentration (IC50) in experiment [3] of 6 nM.
For the molecule `O=C(CCN1CCN(c2ccccn2)CC1)Nc1ccc(-c2cccc3c(=O)cc(N4CCOCC4)oc23)c2sc3ccccc3c12`, the Ratio in the experiment with HeLa [1] is listed as 1.5; with HeLa [2] it was 4.4. The molecule also had an IC50 in experiment [3] of 24 nM.
For `COCCN(CCOC)CC(=O)Nc1ccc(-c2cccc3c(=O)cc(N4CCOCC4)oc23)c2sc3ccccc3c12` the same measures were 1.5, 7.9 and 18 nM.
With `CN(C)CCN1CCN(CC(=O)Nc2ccc(-c3cccc4c(=O)cc(N5CCOCC5)oc34)c3sc4ccccc4c23)CC1`, the Ratio is 1.7 in the experiment on HeLa [1] and 5.9 in the experiment on HeLa [2]. This molecule registered a half-inhibitory concentration (IC50) in experiment [3] of 10 nM.
For `COc1ccc(CNCC(=O)Nc2ccc(-c3cccc4c(=O)cc(N5CCOCC5)oc34)c3sc4ccccc4c23)cc1` the same measures were 1.4, 6.8 and 38 nM.
`O=C(CCN1CCN(c2ccc(F)cc2)CC1)Nc1ccc(-c2cccc3c(=O)cc(N4CCOCC4)oc23)c2sc3ccccc3c12`: the Ratio in the experiment with HeLa [1] was 1.5; in the experiment on HeLa [2], 3.8. This molecule returned a half-maximal inhibitory concentration (IC50) in experiment [3] of 30 nM.
For `NCCNCCC(=O)Nc1ccc(-c2cccc3c(=O)cc(N4CCOCC4)oc23)c2sc3ccccc3c12` the same measures were 1.2, 1.4 and 22 nM.
On to `O=C(CN1CCCNCC1)Nc1ccc(-c2cccc3c(=O)cc(N4CCOCC4)oc23)c2sc3ccccc3c12`, for which the Ratio is given as 1.4 in the experiment on HeLa [1] and 1.5 with HeLa [2]. The midpoint of inhibition in experiment [3], the IC50, lay at 22 nM.
For `O=C(CCNCC1CCCO1)Nc1ccc(-c2cccc3c(=O)cc(N4CCOCC4)oc23)c2sc3ccccc3c12` (centres undefined) the same measures were 2, 4.7 and 7 nM.
Regarding `CN(C)CCN1CCN(CCC(=O)Nc2ccc(-c3cccc4c(=O)cc(N5CCOCC5)oc34)c3sc4ccccc4c23)CC1`, the Ratio in the experiment with HeLa [1] amounted to 1.1; in the experiment with HeLa [2], 1.3. Also, inhibition in experiment [3] was half-maximal at 10 nM (IC50).
As to `CN1CCN(CCOc2ccc(-c3cccc4c(=O)cc(N5CCOCC5)oc34)c3sc4ccccc4c23)CC1`, the Ratio in the experiment with HeLa [1] is 3.1; with HeLa [2], 5.1. In experiment [3], the IC50 came to 7 nM.
For `CC(=O)N1CCN(C(=O)COc2ccc(-c3cccc4c(=O)cc(N5CCOCC5)oc34)c3sc4ccccc4c23)CC1` the same measures were 1, 1.6 and 16 nM.
Take `CCN1CCN(CCC(=O)Nc2ccc(-c3cccc4c(=O)cc(N5CCOCC5)oc34)c3sc4ccccc4c23)CC1`: the Ratio was 1.4 in the experiment with HeLa [1] and 4.1 in the experiment with HeLa [2]. Further, the IC50 in experiment [3] worked out at 33 nM.
For `CN(C)CCN(C)C(=O)COc1ccc(-c2cccc3c(=O)cc(N4CCOCC4)oc23)c2sc3ccccc3c12` the same measures were 1.4, 2.1 and 53 nM.
For `O=C(CNCCN1CCNC1=O)Nc1ccc(-c2cccc3c(=O)cc(N4CCOCC4)oc23)c2sc3ccccc3c12` the same measures were 1.2, 1.2 and 7 nM.
Regarding `O=C(CCNCCN1CCNC1=O)Nc1ccc(-c2cccc3c(=O)cc(N4CCOCC4)oc23)c2sc3ccccc3c12`, the Ratio with HeLa [1] was 1.1; with HeLa [2], 0.9. Further, in experiment [3], the IC50 amounted to 6 nM.

(Values after ChEMBL document CHEMBL2417539, “1-substituted (Dibenzo[b,d]thiophen-4-yl)-2-morpholino-4H-chromen-4-ones endowed with dual DNA-PK/PI3-K inhibitory activity” (J Med Chem, 2013).)
